# IMP-1 inh-1 – blocks Pseudomonas aeruginosa IMP-1 metallo-beta-lactamase; purified IMP-1, nitrocefin hydrolysis, epi-absorbance fluorescence; inhibition, % at 5.6 µM; 0.45% of 290,000 active;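 active means inhibition above the mean plus 3 SD of all compounds in the same screening run, cut at about 4.5% in these data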;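 further: 0% = IMP-1 with DMSO and 100% = DMSO wells lacking enzyme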
#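 system = purified recombinant IMP-1 beta-lactamase | amount = 0.2 nM IMP-1, as dispensed | medium = HEPES buffer pH 7.1 with ZnSO4 and Brij 35 | times = 25 °C, 15 min preincubation, 25 min reaction | detection = plate fluorescence quenching by hydrolysis product, ex 480/em 530 nm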
# TRPML3 agonist – activates the human TRPML3 channel | HEK293 TRPML3-YFP, Fluo-8 calcium fluorescence; 100% = the carbachol control signal | AID 1448 | Q8TDD5 | 0.29% of 220,000 active | activation, % at 3 µM;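 active means activation above its plate's cutoff, the mean activation of the plate's test wells plus 3 SD, cut at about 12% in these data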;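 further: 0% = DMSO only wells and 100% = carbachol wells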
#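 system = HEK293 cells stably carrying human TRPML3-YFP | doses = one concentration, 3 µM nominal, 0.3% DMSO | timing = dye loading 1 h 37 °C then 30 min ambient, 125 s read | detection = Fluo-8 calcium dye fluorescence, ex 470-495, em 515-575 nm | benchmarks = high control carbachol 87 µM, low control DMSO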
# CRFBP-R2 agonist – agonists of human CRF-binding protein/CRF-R2 receptor complex; 0.46% of 350,000 active; HEK293 CRF-R2/CRF-BP, calcium dye fluorescence (FLIPR); percent of saturating CRF peptide response; activation, % at 13.2 µM;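 active means activation of at least 50%, plus an integration ratio under a set limit after plate pattern correction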;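 further: plate controls were neutral control wells without compound for no effect and CRF at EC100 for full effect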
# VIM-2 inh – blocks Pseudomonas aeruginosa VIM-2 metallo-beta-lactamase. purified VIM-2, nitrocefin hydrolysis, epi-absorbance fluorescence. inhibition, % at 5.6 µM. 0.89% of 290,000 active;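 active means inhibition above the mean of all tested compounds plus 3 SD, cutoff set per screening run, cut at about 7.5% in these data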;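 further: red hydrolysis product quenches plate fluorescence so inhibitors raise well fluorescence; 0% = enzyme with DMSO and 100% = DMSO without enzyme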
# TRPN1 ag – zebrafish TRPN1 (NompC) channel agonism; HEK293 zebrafish TRPN1-YFP, Fluo-8 calcium fluorescence; 100% = response to 87 µM carbachol; activation, % at 3 µM; 0.18% of 220,000 active; AID 1424;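 active means activation above its plate's cutoff, the mean activation of test wells on that plate plus 3 SD, cut at about 19% in these data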;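 further: 0% = DMSO alone and 100% = 87 µM carbachol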
#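 Material: zebrafish TRPN1-YFP in HEK293 cells. Doses: one dose of 3 µM, 0.3% DMSO. Incubation: dye 1 h 37 °C plus 30 min RT. Measured by: intracellular calcium fluorescence with Fluo-8.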
# CRFBP-R2 block – blocks CRF-induced signaling of the CRF-BP/CRF-R2 complex; HEK293 CRF-R2/CRF-BP, CRF-induced calcium fluorescence; inhibition, % at 11.8 µM; 0.59% of 350,000 active;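 active means inhibition of the ligand-induced calcium signal above about 50% at the single tested concentration, limit read from the data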
# IMP-1 inh-2 – IMP-1 inhibition, counter-screen for VIM-2 inhibitors. shares compounds with VIM-2 inh. purified IMP-1, nitrocefin hydrolysis, epi-absorbance fluorescence. inhibition, % at 5.6 µM. 1,300 tested, under 10 active. AID 1856; call rule not given here;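 further: 0% = enzyme with vehicle and 100% = vehicle without enzyme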
# VIM-2 FRET ctr – counter-screen for VIM-2 inhibitors: epi-absorbance artifacts via FRET. shares compounds with VIM-2 inh. purified VIM-2, CCF2 FRET substrate hydrolysis. inhibition, % at 5.6 µM. 23% of 1,300 active. AID 1857;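 active means inhibition above the mean of all tested compounds plus 3 SD, cut at about 19% in these data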;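 further: 0% = VIM-2 plus DMSO and 100% = no enzyme wells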
# TEM-1 inh – TEM-1 inhibition, counter-screen for VIM-2 inhibitors. shares compounds with VIM-2 inh. Purified TEM-1, nitrocefin hydrolysis, epi-absorbance fluorescence. inhibition, % at 5.6 µM. 3% of 1,300 active. AID 1866;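 active means inhibition above that campaign's mean inhibition plus 3 SD, cut at about 0.46% in these data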;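 further: 0% = TEM-1 with DMSO and 100% = TEM-1 with 100 µM potassium clavulanate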
# Target sequence (P62593 whole entry, looked up): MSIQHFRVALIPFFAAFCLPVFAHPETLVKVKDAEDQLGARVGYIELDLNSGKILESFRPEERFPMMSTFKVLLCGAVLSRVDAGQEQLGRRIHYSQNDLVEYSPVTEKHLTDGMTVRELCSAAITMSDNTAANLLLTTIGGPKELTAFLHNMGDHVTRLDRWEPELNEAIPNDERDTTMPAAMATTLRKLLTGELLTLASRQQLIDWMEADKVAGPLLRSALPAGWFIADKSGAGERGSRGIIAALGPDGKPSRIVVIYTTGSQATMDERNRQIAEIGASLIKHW
# VIM-2 confirm 2 – confirmation of P. aeruginosa VIM-2 metallo-beta-lactamase inhibitors; shares compounds with VIM-2 inh; purified VIM-2, nitrocefin hydrolysis, epi-absorbance; inhibition, % at 5.6 µM; 96% of 1,300 active; AID 2187;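 active means inhibition of the VIM-2 beta-lactamase enzyme above about 11% from the earlier first-round screen, limit read from the data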;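 further: 0% = VIM-2 with DMSO and 100% = buffer wells without enzyme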
# * marks the source's active call; other numbers are inactive results; · = not tested or not shown. Compounds with a hit are over-represented: about 2.1% of the library has one in this group of screens.
SMILES,IMP-1 inh-1,TRPML3 agonist,CRFBP-R2 agonist,VIM-2 inh,TRPN1 ag,CRFBP-R2 block,IMP-1 inh-2,VIM-2 FRET ctr,TEM-1 inh,VIM-2 confirm 2
CC1=NOC(=O)/C1=C\c1ccc(-c2ccc(Br)cc2C(=O)O)o1,-2,1,4,-1,1,-4,·,·,·,·
O=C(NNC(=O)C1CCC1)c1cccc(Cl)c1,·,·,-1,·,·,6,·,·,·,·
CCOc1ccc(-n2c(C)nc(O)c2N=Nc2ccccc2)cc1,-3,2,1,-2,-1,-21,·,·,·,·
CCN1CCN(C(=O)CCc2nc3ccccc3c(=O)[nH]2)CC1,0,1,0,21*,3,4,-3,-2,-5,43*
COc1cccc(-n2c(CNC(=O)OC(C)(C)C)n[nH]c2=S)c1,-5,1,-1,19*,-1,2,-5,44*,-7,27*
O=C(C1CCCO1)N1N=C(c2ccc(Br)cc2)CC1c1ccco1 (stereo not drawn),-2,0,0,18*,-2,-13,-3,57*,-5,36*
CCNC(=O)COC(=O)c1ccc(-n2nc(C)cc2C)cc1,-2,-2,4,-2,0,3,·,·,·,·
COc1cccc(CC2(CO)CCCN(Cc3ccc(C)s3)C2)c1 (stereo not drawn),-2,0,0,-2,-1,3,·,·,·,·
COCCN(CCOC)c1cc(C)c(C#N)c2nc3ccccc3n12,-5,0,-2,-2,0,11,·,·,·,·
COc1cc(/C=C2/C(=O)NN(c3ccc(F)cc3)C2=O)cc(Cl)c1O,-7,·,-1,-6,·,-27,·,·,·,·
CCOC(=O)C1=C(C)Nc2nnnn2C1c1cccnc1 (stereo not drawn),-1,0,-1,-2,1,-9,·,·,·,·
c1ccc(CNc2nc(-c3ccccn3)nc3ccccc23)cc1,0,·,-2,19*,·,30,-3,-56,-4,26*
CCCCc1n[nH]c(=S)n1Cc1ccccc1,-3,0,0,7,-1,-4,·,·,·,·
CCN(C(=O)COC(=O)c1cc(Cl)ccc1OC)c1c(N)n(Cc2ccccc2)c(=O)[nH]c1=O,·,·,2,·,·,-8,·,·,·,·
Cc1nc(NCCc2cnc[nH]2)c2oc3ccccc3c2n1,0,0,0,71*,2,4,-1,-9,1.7*,84*
Cc1c(O[C@@H]2O[C@H](CO)[C@@H](O)[C@H](O)[C@H]2O)ccc2c1oc(=O)c1ccccc12,-4,·,3,25*,·,-15,-3,0,-8,35*
Oc1ccc2ccccc2c1-c1sc(Nc2ccccc2)n[n+]1-c1ccc(F)cc1,0,·,5,17*,·,-12,4.9*,-4,1.3*,8.2*
O=C(COc1cc2oc(=O)c3c(c2cc1Cl)CCC3)NCc1ccncc1,-3,·,0,28*,·,-13,-3,-4,-3,35*
CCN(CC)CCCNC(=O)c1cc2c(Cl)nc3ccccc3c2s1,-1,1,0,22*,0,-2,-2,6,-6,32*
CCOc1cc2nc(-c3ccc(OC)c(OC)c3)nc(NCCCN3CCOCC3)c2cc1OC,0,1,-2,26*,1,9,-4,3,-7,49*
CSc1nc(NCCCN(C)C)c2c3c(sc2n1)CN(C)CC3,-3,·,·,25*,·,·,-2,1,-5,37*
COc1ccc(C2=Nn3c(nnc3-c3ccco3)SC2)cc1OC,3,0,-1,23*,0,3,-3,-6,-7,31*
C=CCn1c(SCC(=O)N2CCN(CCO)CC2)nc2sc3c(c2c1=O)CCC3,0,·,-1,50*,·,5,-3,1,-9,64*
c1ccc(-c2nccc(-c3ccco3)n2)nc1,-1,0,-5,34*,-1,-2,-5,-20,-7,30*
CN1CCN(C(=O)/C(=C/c2cccs2)NC(=O)c2cccs2)CC1,-4,1,1,17*,3,-2,-3,-2,-7,2
SMILES,IMP-1 inh-1,TRPML3 agonist,CRFBP-R2 agonist,VIM-2 inh,TRPN1 ag,CRFBP-R2 block,IMP-1 inh-2,VIM-2 FRET ctr,TEM-1 inh,VIM-2 confirm 2
CCN(CC)c1nc(Oc2ccc(C(=O)NN)cc2)nc(Oc2ccc(C(=O)NN)cc2)n1,-3,·,0,70*,·,-2,-4,8,-7,82*
O=C(CN1C(=O)NC2(CCCC2)C1=O)Nc1cc(Cl)ccc1N1CCCCC1,-4,·,-2,-3,·,-29,·,·,·,·
Cc1nnc(SCc2ccc(F)cc2Cl)s1,-1,0,-4,-3,0,19,·,·,·,·
CC1CCCC(C)N1C(=O)CSc1nnc(NC(=O)c2cccs2)s1 (stereo not drawn),-2,1,0,20*,1,-11,-4,52*,-6,37*
COc1cccc(-c2c(C(=O)N/N=C(\C)COc3ccccc3)nnn2-c2nonc2N)c1,-3,·,0,-4,·,-18,·,·,·,·
COc1ccccc1NC(=O)COc1ccc(-c2nn(C)c(=O)c3ccccc23)cc1,-1,·,0,6,·,-4,·,·,·,·
O=C(CSc1nnc(NC(=O)c2ccccc2[N+](=O)[O-])s1)NCC1CCCO1 (stereo not drawn),-2,·,-1,19*,·,1,-3,35*,-6,23*
CC1=NOC(=O)/C1=C/c1ccc(-c2ccc(Cl)cc2)o1,-4,0,·,0,0,·,·,·,·,·
COc1cccc(CN2CC(C(=O)NCc3cnn(C)c3)CCC2=O)c1 (stereo not drawn),-2,·,0,0,·,7,·,·,·,·
Oc1ccc(Nc2nc(N3CCCC3)c3ccccc3n2)cc1,-3,0,-3,31*,-1,-2,-2,-4,-3,49*
CNc1nnc(SCC(=O)N2c3ccccc3NC(=O)CC2C)s1 (stereo not drawn),·,·,-1,·,·,-4,·,·,·,·
CC(C)Sc1nc(SCC(=O)O)c2c3c(sc2n1)COC(C)(C)C3,0,0,0,24*,1,10,-4,23*,-5,8.8*

# Bioassay records deposited in PubChem BioAssay by several laboratories.
